Assay outcomes as filed in PubChem BioAssay.
Only some compounds are listed: those with a hit (about 6.1% of all), similar ones and a draw of the others.
BB579 growth dn: yeast BB579 growth reduction in restrictive medium | inhibition, % at 10 µM | AID 804 | S. cerevisiae BB579 growth, OD615, 48 h | actives 0.51% (n = 140,000);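 active means inhibition above a set limit, 3 SD over the mean compound inhibition, cut at about 44% in these data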
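System: DeaD yeast strain BB579; buffer or medium: CSMM-D dextrose restrictive medium; technique: OD at 615 nm; schedule: 4 h cell preincubation, 48 h compound exposure, 30 °C humidified; doses: single 10 µM dose; controls: amphotericin B 10 µg/mL, positive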
Measles CPE: protection of cells from measles virus; Measles virus-infected cells, CPE protection, absorbance; protection (pct of control), % at 4 µM; actives 1.5% (n = 140,000); AID 841; in the data active means protection mostly above about 24%, no sharp cut-off; inactive means mostly below about 26%
Yeast lifespan up: extends the lifespan of yeast; S. cerevisiae growth with nicotinamide, OD615; deaD strain in restrictive glucose medium; inhibition of the nicotinamide effect, % at 10 µM; actives 0.68% (n = 130,000); AID 775;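 active means inhibition above a set limit, placed 3 SD over the median of all compounds, cut at about 26% in these data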;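 further: 0% = nicotinamide-treated wells and 100% = cells grown without nicotinamide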
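Material: Modified budding yeast, DeaD strain | Medium: Restrictive glucose medium | Probe or stimulus: 1.5 mM nicotinamide | Dosing: Single dose 10 µM compound, 0.25% DMSO | Times: 48 h at 30 °C | Technique: OD615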
WT yeast gro inh: growth inhibition of WT yeast, mitochondrial fusion screen | mitochondrial fusion phenotypic screen, WT strain | inhibition, % at 10 µM | actives 2.1% (n = 190,000) | AID 1362; in the data active means inhibition above about 58%; tested in S. cerevisiae
RAM network inh: blocks the yeast RAM network | S. cerevisiae dse1pr::URA3 reporter, 5-FOA growth OD615, 2 d; analog-sensitive cbk1-as2 kinase mutant strain | inhibition, % at 50 µM | actives 1.8% (n = 190,000) | AID 868;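 active means inhibition above a set limit, 3 SD over mean compound inhibition, cut at about 8.4% in these data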;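 further: 0% = DMSO-only wells with no growth and 100% = 10 µM 1-NA-PP1 full growth; inhibition rescues growth on 5-FOA so higher OD means more RAM inhibition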
DAT uptake mod: changed human dopamine transporter uptake under cocaine IC80; Q01959; LLC-PK1 hDAT cells, [14C]-dopamine uptake with cocaine IC80; actives deviate in either direction; B-score at 10 µM; actives 1.3% (n = 110,000);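 active means Z score or B-score, a plate-position-corrected score, falls beyond the plate's 99.7% confidence bounds, in either direction; inactive means both scores lie inside the 99.7% bounds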;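 further: scored against the spread of the other compound wells on the same plate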
Target sequence (Q01959 whole entry, looked up): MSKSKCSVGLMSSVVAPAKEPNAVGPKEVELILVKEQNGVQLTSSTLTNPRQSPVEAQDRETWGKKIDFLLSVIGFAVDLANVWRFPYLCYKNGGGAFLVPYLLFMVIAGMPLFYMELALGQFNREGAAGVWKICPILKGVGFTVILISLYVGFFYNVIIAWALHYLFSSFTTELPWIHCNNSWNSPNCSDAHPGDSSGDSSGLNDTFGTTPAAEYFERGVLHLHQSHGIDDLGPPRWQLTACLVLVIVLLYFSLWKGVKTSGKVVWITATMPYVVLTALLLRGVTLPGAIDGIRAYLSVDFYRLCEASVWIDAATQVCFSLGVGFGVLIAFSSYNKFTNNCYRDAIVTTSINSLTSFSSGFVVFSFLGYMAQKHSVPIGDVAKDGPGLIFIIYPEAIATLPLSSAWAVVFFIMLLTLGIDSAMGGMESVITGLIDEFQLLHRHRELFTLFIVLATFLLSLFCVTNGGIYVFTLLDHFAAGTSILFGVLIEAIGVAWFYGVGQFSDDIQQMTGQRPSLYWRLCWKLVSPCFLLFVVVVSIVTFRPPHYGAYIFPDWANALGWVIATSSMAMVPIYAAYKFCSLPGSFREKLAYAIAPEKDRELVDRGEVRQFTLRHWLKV
Active calls of the source: *; / = no result shown.

SMILES	BB579 growth dn	Measles CPE	Yeast lifespan up	WT yeast gro inh	RAM network inh	DAT uptake mod
COc1ccc(-n2c(C)c(C(C)=O)c3cc(OCC(N)=O)ccc32)cc1	/	/	/	-27	8.8*	/
O=C(O)CC1S/C(=N/N=C/c2ccc([N+](=O)[O-])cc2)N(c2ccc(O)cc2)C1=O (stereo unspecified)	/	/	/	-9	1	/
COC(=O)c1cc(COC(=O)c2cccnc2SC)oc1C	9	8	-10	4	3	-0.41
CC(C)CCNC(=S)Nc1ccc(Br)cc1	-17	3	-1	68*	1	/
Cc1ccc(-c2cc(C(F)F)n3ncc(C(=O)N4CCc5ccccc5C4)c3n2)cc1	/	/	/	77*	4	/
O=c1oc2ccccc2cc1-c1cn2cccnc2n1	53*	5	-19	12	-1	0.95
CCOC(=O)C1=Nc2ccccc2C1=[N+]=[N-]	100*	2	-20	71	-1	-0.34
O=C(COc1ncnc2sccc12)NC1CCCc2ccccc21 (stereo unspecified)	-36	17	4	-23	2	/
COc1ccc(C(=O)N/C(=C\c2cn(S(=O)(=O)N(C)C)c3ccccc23)C(=O)NC(C)C)cc1	/	/	/	10	9.3*	/
O=C(Nc1ccccc1)c1ccsc1	-36	21	-2	-3	0	/
O=C(COC(=O)c1ccc([N+](=O)[O-])s1)Nc1ccccc1	-32	3	12	70*	0	/
O=S1(=O)C=CC(Sc2nc3ccccc3[nH]2)C1 (stereo unspecified)	-49	18	1	-9	0	0.63
Cc1ccc(OCC(=O)N2CC(C)OC(C)C2)c([N+](=O)[O-])n1 (stereo unspecified)	/	/	/	-8	-1	/
CCOc1ccc(NC(=O)C23CC4CC(C2)CC(c2ccccc2)(C4)C3)cc1	-60	13	13	28	8.6*	0.1
O=C1CSC(c2ccc(F)cc2)N1c1nnc(C23CC4CC(CC(C4)C2)C3)s1 (stereo unspecified)	-25	1	-2	-9	1	-0.62
CC1CC(C)CN(c2nc3c(c(=O)[nH]c(=O)n3C)n2CCSc2nc3ccccc3o2)C1 (stereo unspecified)	/	/	/	20	/	/
CCn1nc(C)c(CNC(=O)Nc2ccccc2C(=O)OC)c1C	/	/	/	0	0	/
CCc1ccc(-c2csc(NC(=O)C3CCCO3)c2C(=O)OC(C)C)cc1 (stereo unspecified)	-36	3	-14	-9	10*	1.9
CCCCOC(=O)Nc1cccc(C(=O)OCC)c1	3	1	-29	73*	5	-0.19
O=C(NCc1nc2ccccc2[nH]1)c1ccco1	-16	19	0	-14	0	-0.063
CN1CCN(Cc2nc3ccccc3c(=O)n2Cc2nc(-c3cccc([N+](=O)[O-])c3)cs2)CC1	/	/	/	34	0	/
COc1ccccc1-c1c(C(F)(F)F)oc2cc(OC(=O)c3ccc([N+](=O)[O-])cc3)ccc2c1=O	5	23	6	-12	0	/
C=CCn1c(SCC(N)=O)nnc1-c1cccc(Br)c1	-36	35*	-8	-3	0	-0.025
O=C(O)c1ccc(N(c2ccccc2)c2ccccc2)cc1	44*	18	/	52	2	0.25
COc1ccc(C)cc1S(=O)(=O)N1CCC(C(=O)NCCc2ccccc2)CC1	8	5	28*	-2	0	/
SMILES	BB579 growth dn	Measles CPE	Yeast lifespan up	WT yeast gro inh	RAM network inh	DAT uptake mod
CCCCC(=O)Nc1sc2c(c1C(=O)OCC)CCC(C=O)=C2Cl	-17	10	-1	17	9.2*	1.3
COC(=O)CCC(=O)COc1ccc(OC)cc1C#N	-29	15	-15	91*	2	-0.01
CCn1c(N)c(C(=O)NC2CCCCC2)sc1=S	-35	15	/	0	1	0.03
CCCc1cc(SCC(=O)Nc2c(C)n(C)n(-c3ccccc3)c2=O)n2c(nc3ccccc32)c1C#N	-16	19	-13	-5	2	-1.2
COC(=O)Nc1ccc(S(=O)(=O)N(C)C)cc1	22	3	-20	13	0	-2.8*
CCOC(=O)COc1ccc2ccccc2c1/C=C/[N+](=O)[O-]	-9	0	39*	86*	4	/
N#C/C(=C\c1ccc(O)c([N+](=O)[O-])c1)C(=O)NCc1ccccc1	/	/	/	11	3	/
Cn1c(Sc2ccc(Cl)cc2)c(C=O)c2ccccc21	-20	6	-15	2	9.8*	-0.047
CNC(=S)NCCC(c1ccccc1)c1ccccc1	-26	5	-1	67*	0	/
Cc1cccc(COCC(Cc2ccccc2)N2CCN(C(=O)c3ccc(Cl)c(Cl)c3)CCC2=O)c1 (stereo unspecified)	-35	2	16	40	10*	1.8
CCOc1ccc(-n2c(C)c(C(C)=O)c3cc(OCC(N)=O)ccc32)cc1	/	/	/	5	2	/
Oc1ccc(/C=N/Nc2cc(N3CCOCC3)nc(N3CCOCC3)n2)cc1O	-45	23	3	-1	1	/
O=C(C1CCN(C2CCN(CC3CC=CCC3)CC2)CC1)N1CCOCC1 (stereo unspecified)	/	/	/	2	-1	/
Cn1ccnc1SCC(=O)Nc1nc2c(F)c(F)c(F)cc2s1	/	/	/	-12	0	/
COc1cccc(OCCn2cc(C(=O)c3ccco3)c3ccccc32)c1	-26	5	-12	42	10*	-0.032
Cc1cccc(C(=O)O/N=C/c2c(N3CCOCC3)n(C)c3ccccc23)c1	53*	32*	-20	-5	3	-1.6
Cc1c(C(=O)c2ccccc2)c(=O)n(C)c(=O)n1C	/	/	/	16	0	/
COCCN(C(=O)Cc1cccs1)c1nnc(-c2cccnc2)s1	-23	20*	-14	-1	3	1.1
O=C(NCC1CCCO1)c1ccc(COc2ccc(F)cc2)o1 (stereo unspecified)	16	32*	-15	13	1	0.052
C=CCN1C(=O)CSC1=Nc1ccc(O)cc1	6	20	-6	-23	1	-0.00086
OCCC1CN(Cc2nc3ccccc3s2)CCN1CCc1ccccc1 (stereo unspecified)	/	/	/	4	3	/
Nc1ccc(N2CCN(C(=O)c3cccs3)CC2)cc1	-35	4	-19	1	4	0.27
Cc1[nH]n(-c2ccccc2)c(=O)c1/C=N/Nc1nncc(-c2ccccc2)n1	98*	4	-10	-4	-2	1.8
